Assay results gathered from unrelated publications.
Lines come from different studies, so protocols differ.
CHRM3: Muscarinic acetylcholine receptor M3 (CHRM3, Homo sapiens, UniProt P20309)
SIGMAR1: Sigma non-opioid intracellular receptor 1 (SIGMAR1, Cavia porcellus, UniProt Q60492)
lecB: Fucose-binding lectin PA-IIL (lecB, Pseudomonas aeruginosa, UniProt Q9HYN5)
TMEM97: Sigma intracellular receptor 2 (TMEM97, Homo sapiens, UniProt Q5BJF2)

Cn1cc(-c2cccc(N3CCc4c(sc5c4CC(C)(C)C5)C3=O)c2CO)cc(Nc2ccncn2)c1=O
Ki (Ephrin type-A receptor 7 (EPHA7, Homo sapiens, UniProt Q15375); cell-free assay): 548 nM

Cc1ncc(C)n2nc(/C=C/c3nc(N4CCCC4)cc(N4CCOCC4)n3)nc12
Ki (cAMP and cAMP-inhibited cGMP 3',5'-cyclic phosphodiesterase 10A (Pde10a, Rattus norvegicus, UniProt Q9QYJ6); enzyme activity; inhibitor; TR-FRET): 0.59 nM

c1cc(N2CCNCC2)c2cc[nH]c2c1
Ki (CHRM3; ligand displacement; radioligand; cell membranes): > 31600 nM

CC1=NC2(CCN(C)CC2)C(=O)N(c2c(C)cccc2C)C1=O
Ki (SIGMAR1; cell-free assay): 8 nM

CC(C)C[C@H](NC(=O)CNC(=O)[C@H](C)NC(=O)c1ccc(S(=O)(=O)NC[C@H]2O[C@@H](C)[C@@H](O)[C@@H](O)[C@@H]2O)cc1)C(=O)N[C@@H](C)C(=O)NC[C@@H]1CCN(c2cc3c(cc2F)c(=O)c(C(=O)O)cn3C2CC2)C1
Ki (lecB; ligand displacement; FP): 1760 nM

CCN(CC)CCO[C@H]1CC[C@@]2(C)C(=CC[C@@H]3[C@@H]2CC[C@]2(C)C(=O)CC[C@@H]32)C1
Ki (TMEM97; ligand displacement; radioligand): 19.3 nM

CC(C)[C@]1(O)[C@H](O)[C@@H]2O[C@]23[C@]2(O[C@H]2C[C@H]2C4=C(CC[C@@]23C)C(=O)OC4)[C@@H]1O
Ki (dCTP pyrophosphatase 1 (Homo sapiens, UniProt Q9H773); enzyme activity; inhibitor): 85000 nM

CC(C)[C@@H](Nc1nc(Cl)nc2c1ncn2[C@H]1[C@H](O)[C@H](O)[C@]2(CN=[N+]=[N-])C[C@H]12)C1CC1
Ki (Alpha-2B adrenergic receptor (ADRA2B, Homo sapiens, UniProt P18089); ligand displacement; radioligand): > 7300 nM

C[C@H](N)Cn1ncc2ccc3c(c21)CCCO3
Ki (5-hydroxytryptamine receptor 1B (Htr1b, Rattus norvegicus, UniProt P28564); ligand displacement; radioligand): 5570 nM

CN(C)CCCN1c2ccccc2CCc2ccc(Cl)cc21
Ki (TMEM97; ligand displacement; radioligand): 200 nM

CC(C)C[C@H](NC(=O)CNC(=O)[C@H](C)NC(=O)c1ccc(S(=O)(=O)NC[C@H]2O[C@@H](C)[C@@H](O)[C@@H](O)[C@@H]2O)cc1)C(=O)N[C@@H](C)C(=O)N1CCN(c2cc3c(cc2F)c(=O)c(C(=O)O)cn3C2CC2)CC1
Ki (lecB; ligand displacement; FP): 1920 nM

NC1C(O)C(O)C(O)C1O (stereo not drawn)
Ki (Alpha-mannosidase 2 (Drosophila melanogaster, UniProt Q24451); enzyme activity; inhibitor; fluorescence): 100000 nM

CN1[C@@H]2CC[C@H]1C[C@@H](OC(c1ccccc1)c1ccccc1)C2
Ki (TMEM97; ligand displacement; radioligand): 63.7 nM

Cc1cc(N2CCNCC2)nc2ccccc12
Ki (CHRM3; ligand displacement; radioligand; cell membranes): 31600 nM

COc1cc2c(cc1OC)CN(CCc1ccc(NC(=O)c3cccc4c(=O)c5cccc(OC)c5[nH]c34)cc1)CC2
Ki (TMEM97; ligand displacement; radioligand): 77 nM

COCCCN1CCN(c2ccccc2OC)CC1
Ki (Alpha-1D adrenergic receptor (ADRA1D, Homo sapiens, UniProt P25100); cell-free assay): 170 nM

CN1CCN(C2=Nc3ccccc3Oc3ccc(Cl)cc32)CC1
Ki (TMEM97; ligand displacement; radioligand): 3460 nM

CCN(CC)CCNC(=O)c1ccc(F)cc1
Ki (SIGMAR1; ligand displacement; radioligand; cell membranes): 8900 nM
